Screening data as filed in PubChem BioAssay.
Shown are actives, neighbours in structure and some others; about 2.9% of the full set was active somewhere.
SENP7 block: blocks the human protease SENP7; Q9BQF6; recombinant SENP7, Z-RLRGG-aminoluciferin luminescence, 40 min; inhibition, % at 5 µM; 1.5% of 330,000 active;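 active = inhibition above about 50% at the single test dose, limit read from the data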;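 note: plate controls were DMSO with enzyme for no effect and no enzyme buffer wells for full effect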
Target sequence (Q9BQF6 706-1050 limits assumed): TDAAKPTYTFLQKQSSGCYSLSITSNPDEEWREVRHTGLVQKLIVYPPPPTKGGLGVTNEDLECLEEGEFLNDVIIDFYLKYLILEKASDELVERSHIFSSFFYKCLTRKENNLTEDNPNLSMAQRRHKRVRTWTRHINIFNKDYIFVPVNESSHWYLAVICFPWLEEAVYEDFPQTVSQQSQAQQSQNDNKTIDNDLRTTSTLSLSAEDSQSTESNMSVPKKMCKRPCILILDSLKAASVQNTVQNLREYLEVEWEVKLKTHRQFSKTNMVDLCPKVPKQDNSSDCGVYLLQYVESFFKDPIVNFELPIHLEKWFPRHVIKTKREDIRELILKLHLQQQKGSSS
SENP6 block: SENP6 protease inhibition; inhibition, % at 10 µM; Recombinant SENP6 catalytic domain, aminoluciferin luminescence; 1.8% of 330,000 active;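 active = inhibition above about 50% at the single tested dose, limit read from the data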;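 note: plate controls were DMSO wells with enzyme for no effect and DMSO wells lacking enzyme for full effect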
SENP8 block-1: SENP8 protease inhibition; inhibition, % at 10 µM; 1.2% of 330,000 active; purified SENP8, Z-RLRGG-aminoluciferin cleavage, luminescence; Q96LD8; in the data active = inhibition above about 50%
Target sequence (Q96LD8 whole entry, looked up): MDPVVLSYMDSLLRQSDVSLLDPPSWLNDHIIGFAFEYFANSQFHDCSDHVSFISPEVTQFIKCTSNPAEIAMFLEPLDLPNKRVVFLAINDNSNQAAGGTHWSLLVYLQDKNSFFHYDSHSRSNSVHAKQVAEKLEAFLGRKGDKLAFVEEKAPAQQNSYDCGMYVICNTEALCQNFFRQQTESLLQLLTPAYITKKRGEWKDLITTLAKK
SENP8 block-2: inhibitors of human SENP8 protease; Q96LD8; recombinant SENP8, Nedd8 substrate fluorescence; inhibition, % at 20 µM; 0.64% of 360,000 active; AID 602440; in the data active = inhibition mostly above about 40%, no sharp cut-off; inactive = mostly below about 27%
SENP1 inh: SENP1 (human) catalytic domain inhibition; recombinant SENP1 catalytic domain, CyPet-SUMO1-YPet FRET cleavage; inhibition, % at 10 µM; 0.21% of 360,000 active;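 active = inhibition at least 30% at 10 µM, raw YFP signal under a set limit, fluorescence ratio 0.5 to 1.5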;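 note: 0% = enzyme with DMSO and 100% = no enzyme wells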
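Assay system: hSENP1 catalytic domain, recombinant. Amount: SENP1 enzyme, 20 pM final. Schedule: 50 min reaction, RT, dark. Technique: FRET, CFP and YFP emission. Control set: no-enzyme wells low, DMSO-plus-enzyme wells high control.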
HSP90 refold inh: inhibitors of HSP90 luciferase refolding in rabbit reticulocyte lysate; luciferase refolding luminescence, 3 h; inhibition, % at 5.6 µM; 0.91% of 290,000 active; AID 1789;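 active = inhibition above the screen-wide mean plus 3 SD, computed separately per campaign, cut at about 16% in these data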;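 note: 0% = DMSO wells and 100% = 60 µM geldanamycin wells; inhibitors lower the luminescence because luciferase stays unfolded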
SENP8 confirm: human SENP8 inhibition, confirmed. Recombinant SENP8, Z-RLRGG-aminoluciferin luminescence, 60 min. inhibition, % at 12.5 µM. AID 488912. shares compounds with SENP7 block. 40% of 6,200 active;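 active = mean inhibition across replicates above about 50%, limit read from the data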
SENP6 conf: confirmation of human SENP6 protease inhibitors. 58% of 6,200 active. shares compounds with SENP7 block. inhibition, % at 12.5 µM. AID 488915. recombinant SENP6, Z-RLRGG-aminoluciferin luminescence
SENP7 conf: confirmation of human SENP7 protease inhibitors; shares compounds with SENP7 block; recombinant SENP7, Z-RLRGG-aminoluciferin luminescence, 40 min; inhibition, % at 12.5 µM; 69% of 6,200 active
Casp3 select: caspase-3 inhibition (SENP selectivity assay); shares compounds with SENP7 block; purified caspase-3, Z-DEVD-aminoluciferin luminescence, 60 min; inhibition, % at 12.5 µM; 60% of 6,200 active;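 active = mean inhibition above about 50%, limit read from the data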;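 note: plate controls were enzyme with DMSO for no effect and wells without caspase-3 for full effect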
Luc interf: counter-screen for SENP inhibitors: luminescence interference | 39% of 6,200 active | AID 488919 | inhibition, % at 12.5 µM | Pre-incubated SENP8/Z-RLRGG-aminoluciferin, luciferase luminescence interference | shares compounds with SENP7 block;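 active = mean inhibition above about 50% when retested at one dose, limit read from the data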;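 note: plate controls were DMSO wells with completed reaction for no effect and substrate without enzyme for full effect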
Active calls of the source: *; i = inactive; · = no result shown.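 Rule for the calls, unless noted: active = mean inhibition above about 50% in the one-dose retest (limit read from the data); inactive = the rest.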

SMILES | SENP7 block | SENP6 block | SENP8 block-1 | SENP8 block-2 | SENP1 inh | HSP90 refold inh | SENP8 confirm | SENP6 conf | SENP7 conf | Casp3 select | Luc interf
COc1cccc(NC(=O)CN(C)C(=O)c2ccc3c(c2)C(=O)N(CCC(C)C)C3=O)c1 | -2 | 10 | -3 | 10 | 2 | · | · | · | · | · | ·
CCC1CCCCN1CCCNC(=O)CCC(=O)N1CC(C)Oc2ccccc21 (stereo not drawn) | -12 | -6 | -5 | 1 | -1 | -1 | · | · | · | · | ·
CCc1ccc(NC(=O)c2noc3c2CCC3)cc1 | 60* | 88* | 70* | 13 | -6 | 6 | 80* | 80* | 96* | 84* | 81*
CCOC(=O)Nc1cccc(NC(=O)c2cc(OC)cc(OC)c2)c1 | 71* | 64* | 42 | 1 | 0 | -2 | 74* | 70* | 88* | 76* | 74*
O=C(Nc1ccon1)c1ccc(N2CCCCC2)c([N+](=O)[O-])c1 | 3 | 13 | -3 | 21 | 4 | -4 | · | · | · | · | ·
NNC(=O)c1ccc(COc2ccc3ccccc3c2)o1 | -10 | -3 | -2 | 1 | -2 | 3 | · | · | · | · | ·
CCOc1ccc2nc(NC(=O)c3ccoc3C)sc2c1 | 100* | 96* | 98* | -158 | -6 | 28* | 99* | 100* | 103* | 99* | 81*
COc1ccc(-c2nc(C#N)c(NCCc3ccccc3)o2)cc1OC | 59* | 72* | 57* | i | -1 | 0 | 6 | 66* | 90* | 56* | 59*
COc1cccc(Cn2c(N)c(C#N)c3nc4ccccc4nc32)c1OC | 26 | 85* | 38 | -380 | -42 | 14 | -19 | -11 | -8 | -9 | -7
Clc1ccc(-c2ccc(C=Nc3ccc(N4CCOCC4)cc3)o2)cc1 | 3 | -5 | -1 | -103 | -68 | -2 | · | · | · | · | ·
O=C(Nc1ccccc1)c1cc(-c2ccccc2Cl)no1 | 85* | 88* | 69* | 22 | 4 | 12 | 81* | 81* | 95* | 69* | 74*
Cc1ccc(-c2noc(/C=C/c3ccccc3)n2)cc1 | 4 | 22 | 14 | 10 | 0 | -2 | · | · | · | · | ·
CN(C)c1ccc(/C=C2\CCCCC2=O)cc1 | 63* | 62* | 48 | -24 | -79 | 4 | 46 | 62* | 81* | 60* | 29
COC(=O)c1ccc(-c2nc3cc(N)ccc3o2)cc1 | 73* | 85* | 69* | -176 | 36 | 1 | 24 | 27 | 74* | 54* | 6
Nc1ccc(C(=O)Nc2nc3ccccc3s2)cc1 | 94* | 91* | 91* | -426 | -2 | 5 | 95* | 95* | 101* | 86* | 91*
Cc1ccc(Cn2ccc(-c3cnc(-c4ccccc4)s3)n2)cc1 | 33 | 51* | 6 | -416 | 1 | -2 | 18 | 36 | 42 | 18 | 21
COc1ccc(C(=O)Nc2ccc(Cl)c(Cl)c2)c(OC)n1 | 51* | 12 | -6 | 9 | 2 | -5 | 18 | 14 | 25 | 34 | 14
C=CCOc1ccccc1CNCCNC(=O)c1nonc1N | 1 | 32 | 1 | -20 | -1 | 3 | · | · | · | · | ·
CCc1ccc(Nc2nnc(SCC(=O)Nc3ccc(C(=O)O)cc3)s2)cc1 | 53* | 6 | 52* | 21 | 4 | -1 | -12 | 51* | 46 | 60* | 8
COC(=O)C(C(C)=O)C1=C/C(=N\S(=O)(=O)c2ccc(C)cc2)c2ccccc2C1=O (stereo not drawn) | -3 | 3 | -3 | 9 | 4 | 5 | · | · | · | · | ·
CN(C)S(=O)(=O)Oc1ccc(C(=O)Nc2cccc(Cl)c2)cc1 | 75* | 58* | 70* | 12 | 1 | -2 | 83* | 82* | 96* | 63* | 72*
CCc1ccc2oc(-c3cc(N)cc(C)c3O)nc2c1 | 54* | 79* | 75* | -110 | -26 | -2 | 35 | 50* | 78* | 58* | 7
O=[N+]([O-])c1ccc2cn(-c3ccccc3)nc2c1 | 81* | 14 | 60* | 21 | 3 | 1 | 34 | 70* | 92* | 69* | 44
CN(C)c1oc(-c2cccs2)nc1C#N | 2 | -10 | 1 | -462 | 0 | -1 | · | · | · | · | ·
O=C(c1ccccc1)c1cnc(-c2ccc(Cl)cc2)s1 | 97* | 80* | 22 | 31 | 2 | 3 | 14 | 19 | 7 | 25 | 7
SMILES | SENP7 block | SENP6 block | SENP8 block-1 | SENP8 block-2 | SENP1 inh | HSP90 refold inh | SENP8 confirm | SENP6 conf | SENP7 conf | Casp3 select | Luc interf
Cc1oc(-c2ccccc2)cc1C(=O)Nc1cccc(C(=O)O)c1 | -3 | -18 | -14 | -7 | -2 | 2 | · | · | · | · | ·
Cc1ccc(NC(=O)c2ccc(NCCN)c([N+](=O)[O-])c2)cc1 | 2 | -10 | 2 | 13 | 2 | -1 | · | · | · | · | ·
Cc1ccc(/C=N/c2sc3c(c2C#N)CCCCC3)o1 | 0 | 97* | 87* | 23 | -1 | 0 | 94* | 95* | 100* | 69* | 77*
COc1ccc(C(=O)/C=C/c2ccc(N3CCCCC3)c([N+](=O)[O-])c2)cc1 | 1 | -26 | -7 | 20 | 5 | 0 | · | · | · | · | ·
O=c1c(-c2ccc(F)cc2)coc2c3c(ccc12)OCCO3 | 76* | -12 | -4 | 7 | 1 | -3 | 12 | 8 | 13 | 16 | 6
COc1c(N2CCNC(C)C2)c(F)cc2c(=O)c(C(=O)O)cn(C3CC3)c12 (stereo not drawn) | -4 | -4 | -1 | · | · | · | · | · | · | · | ·
COc1ccc(CNC(=O)C2(C)Cc3c(-c4cccc(C(N)=O)c4)ccnc3O2)cc1OC (stereo not drawn) | · | · | · | 19 | 2 | · | · | · | · | · | ·
O=C(Nc1ccc(C(=O)N2CCCC2)cc1)c1ccc2c(c1)OCO2 | 91* | 87* | 80* | 2 | 0 | 1 | 83* | 86* | 99* | 96* | 89*
O=C(CN1C(=O)NC2(CCCCCCC2)C1=O)NCc1ccccc1Cl | 5 | -2 | 0 | 14 | 4 | · | · | · | · | · | ·
Cc1cc(C(=O)Nn2cnnc2)ccc1[N+](=O)[O-] | 78* | 81* | 72* | 17 | 2 | 3 | 69* | 65* | 92* | 93* | 76*
CCOC(=O)C1CCN(C(=O)c2cc3c(ccc4ccccc43)o2)CC1 | 56* | 73* | 56* | -6 | 1 | -2 | 69* | 67* | 81* | 53* | 55*
Cc1ccc(NC(=O)C2=NNC(=O)CC2)cc1S(=O)(=O)Nc1ccc(SC(F)F)cc1 | 2 | 8 | -3 | 0 | 0 | · | · | · | · | · | ·
CCOC(=O)C1=C(C)NC(=O)NC1c1ccsc1 (stereo not drawn) | 0 | -3 | -4 | 13 | -1 | -4 | · | · | · | · | ·
